Measured values: ChEMBL document CHEMBL4020770, “Discovery of N-substituted-endo-3-(8-aza-bicyclo[3.2.1]oct-3-yl)-phenol and -phenyl carboxamide series of μ-opioid receptor antagonists” (Bioorg Med Chem Lett, 2017)
pKi: −log10 of the molar value.

Legend:
Mu-type opioid receptor [1] = target: T1, Mu-type opioid receptor (Homo sapiens, UniProt P35372); experiment: Intrinsic activity at recombinant human mu opioid receptor expressed in CHOK1 cells by [35S]GTPgammaS binding assay relative to DAMGO; type: functional, cell-based
T1 sequence (P35372 whole entry): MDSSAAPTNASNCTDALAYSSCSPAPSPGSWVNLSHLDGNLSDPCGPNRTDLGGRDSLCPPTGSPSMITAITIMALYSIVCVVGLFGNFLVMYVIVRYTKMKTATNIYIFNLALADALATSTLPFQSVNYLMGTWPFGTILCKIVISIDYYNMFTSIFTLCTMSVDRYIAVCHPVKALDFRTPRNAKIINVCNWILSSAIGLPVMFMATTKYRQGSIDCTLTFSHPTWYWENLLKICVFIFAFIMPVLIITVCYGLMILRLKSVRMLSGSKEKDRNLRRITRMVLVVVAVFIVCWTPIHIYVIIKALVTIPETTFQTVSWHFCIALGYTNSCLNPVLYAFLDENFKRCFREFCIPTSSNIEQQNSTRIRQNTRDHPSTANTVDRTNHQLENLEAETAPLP
In short: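 Membranes from CHO-K1 cells stably transfected with human recombinant μ-opioid receptor; agonist activity measured as [35S]-GTPγS binding. Maximum compound-evoked response minus basal, expressed as percentage of the maximum response evoked by DAMGO.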

Liver [2] = experiment: (§1) Half life in human liver microsomes; type: ADME, microsome; conditions: microsomes
[3] = Half life in rat liver microsomes; type: ADME, microsome; conditions: liver microsomes
[4] = (§2) Half life in dog liver microsomes; type: ADME, Canis lupus familiaris, microsome; conditions: liver microsomes
[5] = target: Delta-type opioid receptor (Homo sapiens, UniProt P41143); experiment: Displacement of [3H]DPN from recombinant human delta opioid receptor expressed in CHOK1 cell membranes
Delta-type opioid receptor, sequence (P41143 whole entry): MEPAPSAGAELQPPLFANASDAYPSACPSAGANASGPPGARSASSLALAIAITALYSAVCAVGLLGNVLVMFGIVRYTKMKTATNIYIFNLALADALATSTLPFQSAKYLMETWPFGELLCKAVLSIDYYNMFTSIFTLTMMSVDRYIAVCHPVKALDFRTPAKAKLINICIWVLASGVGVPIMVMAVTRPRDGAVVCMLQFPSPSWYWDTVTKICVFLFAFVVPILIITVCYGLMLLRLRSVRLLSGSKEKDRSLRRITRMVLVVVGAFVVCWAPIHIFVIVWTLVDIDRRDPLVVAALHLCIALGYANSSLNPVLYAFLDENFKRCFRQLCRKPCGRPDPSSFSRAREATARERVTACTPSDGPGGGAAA
In short: (§3)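 Competition binding with the radioligand [3H]-DPN on membranes from CHO-K1 cells stably transfected with human recombinant μ or δ opioid receptor or guinea pig κ opioid receptor. Affinity is reported as pKi.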

[6] = target: Kappa-type opioid receptor (Cavia porcellus, UniProt P41144); experiment: Displacement of [3H]DPN from guinea pig kappa opioid receptor expressed in CHOK1 cell membranes; in short: as §3
Kappa-type opioid receptor, sequence (P41144 whole entry): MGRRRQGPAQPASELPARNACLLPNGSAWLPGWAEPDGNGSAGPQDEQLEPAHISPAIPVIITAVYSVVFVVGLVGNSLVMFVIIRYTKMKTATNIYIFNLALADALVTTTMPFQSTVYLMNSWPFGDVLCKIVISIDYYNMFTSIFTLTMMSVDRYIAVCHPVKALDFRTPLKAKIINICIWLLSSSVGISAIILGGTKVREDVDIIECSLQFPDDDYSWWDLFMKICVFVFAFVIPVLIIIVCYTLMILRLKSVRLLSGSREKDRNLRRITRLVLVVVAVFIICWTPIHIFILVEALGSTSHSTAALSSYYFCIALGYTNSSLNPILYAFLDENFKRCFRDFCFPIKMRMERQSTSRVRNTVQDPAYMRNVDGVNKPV

Mu-type opioid receptor [7] = target: T1, Mu-type opioid receptor; experiment: Displacement of [3H]DPN from recombinant human mu opioid receptor expressed in CHOK1 cell membranes; in short: as §3
Liver [8] = experiment: as §2; type: ADME, Canis lupus familiaris, microsome; conditions: microsomes
[9] = as §1; type: ADME, microsome; conditions: liver microsomes

Structure (SMILES)	Intrinsic activity (Mu-type opioid receptor [1])	pKi [5]	pKi (Mu-type opioid receptor [7])	further results
NC(=O)c1cccc(C2C[C@H]3CC[C@H](C2)N3CC(O)Cc2ccccc2)c1 (relative stereo)	3%	–	–	–
Oc1cccc(C2C[C@H]3CC[C@H](C2)N3Cc2c(F)cccc2F)c1 (relative stereo; 18a) [listing 1 of 2 here]	36%	–	–	–
CC(C)(C)c1ccc(CN2[C@@H]3CC[C@@H]2CC(c2cccc(O)c2)C3)cc1 (relative stereo; 20a) [listing 1 of 2 here]	–	9.30	10.00	t1/2 (Liver [2]): 16 min; half-life [3]: 2 min; half-life [4]: 5 min; pKi [6]: 10.00
Oc1cccc(C2C[C@H]3CC[C@H](C2)N3Cc2c(F)cccc2F)c1 (relative stereo; 18b) [listing 1 of 2 here]	48%	–	–	–
Oc1cccc(C2C[C@H]3CC[C@H](C2)N3CC(O)Cc2ccccc2)c1 (relative stereo; 23b) [listing 1 of 2 here]	–	6.60	8.00	t1/2 (Liver [2]): > 90 min; pKi [6]: 7.70
O=C1c2ccccc2C(=O)N1CCCCN1[C@@H]2CC[C@@H]1CC(c1cccc(O)c1)C2 (relative stereo; 21a)	26%	–	–	–
CC(C)(C)c1ccc(CN2[C@@H]3CC[C@@H]2CC(c2cccc(O)c2)C3)cc1 (relative stereo; 20b) [listing 1 of 2 here]	–	7.50	8.70	t1/2 (Liver [2]): 67 min; t1/2 (Liver [8]): 7 min; pKi [6]: 8.50
Oc1cccc(C2C[C@H]3CC[C@H](C2)N3CCCOc2ccccc2)c1 (relative stereo; 19b) [listing 1 of 2 here]	–	7.20	8.50	t1/2 (Liver [2]): 20 min; t1/2 (Liver [8]): 2 min; pKi [6]: 7.70
CCCCCCCN1[C@@H]2CC[C@@H]1CC(c1cccc(C(N)=O)c1)C2 (relative stereo)	28%	–	–	–
Oc1cccc(C2C[C@H]3CC[C@H](C2)N3CCCc2ccccc2)c1 (relative stereo; 12a)	22%	–	–	–
CCCCCCCN1[C@@H]2CC[C@@H]1CC(c1cccc(C(N)=O)c1)C2 (some centres not stated)	38%	–	–	–
CCCCCCCN1[C@@H]2CC[C@@H]1CC(c1cccc(O)c1)C2 (relative stereo; 17a) [listing 1 of 2 here]	26%	–	–	–
CCCCCCCN1[C@@H]2CC[C@@H]1CC(c1cccc(O)c1)C2 (relative stereo; 17b)	62%	–	–	–
NC(=O)c1cccc(C2C[C@H]3CC[C@H](C2)N3Cc2c(F)cccc2F)c1 (relative stereo; 26b)	19%	–	–	–
O=C(CN1[C@@H]2CC[C@@H]1CC(c1cccc(O)c1)C2)C1CCCCC1 (relative stereo; 22b) [listing 1 of 2 here]	57%	–	–	–
NC(=O)c1cccc(C2C[C@H]3CC[C@H](C2)N3CC(=O)C2CCCCC2)c1 (relative stereo; 30a) [listing 1 of 2 here]	–	8.70	9.80	half-life [9]: > 90 min; half-life [3]: 70 min; t1/2 (Liver [8]): 21 min; pKi [6]: 10.00
NC(=O)c1cccc(C2C[C@H]3CC[C@H](C2)N3CCCOc2ccccc2)c1 (some centres not stated) [listing 1 of 2 here]	–	7.00	8.20	t1/2 (Liver [8]): 6 min; pKi [6]: 7.50
NC(=O)c1cccc(C2C[C@H]3CC[C@H](C2)N3CCCOc2ccccc2)c1 (some centres not stated) [listing 2 of 2 here]	95%	–	–	–
NC(=O)c1cccc(C2C[C@H]3CC[C@H](C2)N3CCCc2ccccc2)c1 (relative stereo; 24a)	24%	–	–	–
Oc1cccc(C2C[C@H]3CC[C@H](C2)N3CCCc2ccccc2)c1 (relative stereo; 12b) [listing 1 of 2 here]	64%	–	–	–
CCCCCCCN1[C@@H]2CC[C@@H]1CC(c1cccc(O)c1)C2 (relative stereo; 17a) [listing 2 of 2 here]	–	8.60	9.60	t1/2 (Liver [2]): 10 min; half-life [3]: 3 min; t1/2 (Liver [8]): 2 min; pKi [6]: 9.60
NC(=O)c1cccc(C2C[C@H]3CC[C@H](C2)N3CCCCN2C(=O)c3ccccc3C2=O)c1 (relative stereo; 29b) [listing 1 of 2 here]	75%	–	–	–
Oc1cccc(C2C[C@H]3CC[C@H](C2)N3CC(O)Cc2ccccc2)c1 (relative stereo; 23a) [listing 1 of 2 here]	–	8.20	9.60	t1/2 (Liver [2]): 32 min; half-life [3]: 2 min; half-life [4]: 2 min
Oc1cccc(C2C[C@H]3CC[C@H](C2)N3Cc2c(F)cccc2F)c1 (relative stereo; 18a) [listing 2 of 2 here]	–	6.80	7.80	t1/2 (Liver [2]): 29 min; half-life [3]: 2 min; half-life [4]: 20 min; pKi [6]: 8.30

Structure (SMILES)	Intrinsic activity (Mu-type opioid receptor [1])	pKi [5]	pKi (Mu-type opioid receptor [7])	further results
NC(=O)c1cccc(C2C[C@H]3CC[C@H](C2)N3CC(=O)C2CCCCC2)c1 (relative stereo; 30b)	93%	–	–	–
Oc1cccc(C2C[C@H]3CC[C@H](C2)N3CC(O)Cc2ccccc2)c1 (relative stereo; 23b) [listing 2 of 2 here]	36%	–	–	–
NC(=O)c1cccc(C2C[C@H]3CC[C@H](C2)N3Cc2c(F)cccc2F)c1 (relative stereo; 26a)	26%	–	–	–
NC(=O)c1cccc(C2C[C@H]3CC[C@H](C2)N3CCCc2ccccc2)c1 (relative stereo; 24b)	48%	–	–	–
CC(C)(C)c1ccc(CN2[C@@H]3CC[C@@H]2CC(c2cccc(C(N)=O)c2)C3)cc1 (relative stereo; 28b) [listing 1 of 2 here]	73%	–	–	–
Oc1cccc(C2C[C@H]3CC[C@H](C2)N3CCCOc2ccccc2)c1 (relative stereo; 19a) [listing 1 of 2 here]	9%	–	–	–
O=C1c2ccccc2C(=O)N1CCCCN1[C@@H]2CC[C@@H]1CC(c1cccc(O)c1)C2 (relative stereo; 21b)	97%	–	–	–
CC(C)(C)c1ccc(CN2[C@@H]3CC[C@@H]2CC(c2cccc(O)c2)C3)cc1 (relative stereo; 20b) [listing 2 of 2 here]	97%	–	–	–
CC(C)(C)c1ccc(CN2[C@@H]3CC[C@@H]2CC(c2cccc(C(N)=O)c2)C3)cc1 (relative stereo; 28a)	92%	–	–	–
Oc1cccc(C2C[C@H]3CC[C@H](C2)N3CC(O)Cc2ccccc2)c1 (relative stereo; 23a) [listing 2 of 2 here]	1%	–	–	–
O=C(CN1[C@@H]2CC[C@@H]1CC(c1cccc(O)c1)C2)C1CCCCC1 (relative stereo; 22a)	33%	–	–	–
Oc1cccc(C2CC3CCC(C2)N3CCCc2ccccc2)c1 (mixture of isomers)	22%	8.90	9.80	–
NC(=O)c1cccc(C2C[C@H]3CC[C@H](C2)N3CCCCN2C(=O)c3ccccc3C2=O)c1 (relative stereo; 29a)	0%	–	–	–
NC(=O)c1cccc(C2C[C@H]3CC[C@H](C2)N3CCCOc2ccccc2)c1 (relative stereo)	0%	–	–	–
CC(C)(C)c1ccc(CN2[C@@H]3CC[C@@H]2CC(c2cccc(C(N)=O)c2)C3)cc1 (relative stereo; 28b) [listing 2 of 2 here]	–	6.70	8.00	pKi [6]: 7.50
Oc1cccc(C2C[C@H]3CC[C@H](C2)N3CCCOc2ccccc2)c1 (relative stereo; 19a) [listing 2 of 2 here]	–	8.80	10.00	half-life [9]: 25 min; half-life [3]: 2 min; t1/2 (Liver [8]): 9 min; pKi [6]: 9.60
Oc1cccc(C2C[C@H]3CC[C@H](C2)N3CCCc2ccccc2)c1 (relative stereo; 12b) [listing 2 of 2 here]	–	7.20	8.30	t1/2 (Liver [2]): 27 min; pKi [6]: 8.10
O=C(CN1[C@@H]2CC[C@@H]1CC(c1cccc(O)c1)C2)C1CCCCC1 (relative stereo; 22b) [listing 2 of 2 here]	–	7.70	8.70	t1/2 (Liver [2]): 13 min; pKi [6]: 9.10
Oc1cccc(C2C[C@H]3CC[C@H](C2)N3CCCOc2ccccc2)c1 (relative stereo; 19b) [listing 2 of 2 here]	85%	–	–	–
Oc1cccc(C2C[C@H]3CC[C@H](C2)N3Cc2c(F)cccc2F)c1 (relative stereo; 18b) [listing 2 of 2 here]	–	5.60	6.20	t1/2 (Liver [2]): 75 min; t1/2 (Liver [8]): 13 min; pKi [6]: 6.90
CC(C)(C)c1ccc(CN2[C@@H]3CC[C@@H]2CC(c2cccc(O)c2)C3)cc1 (relative stereo; 20a) [listing 2 of 2 here]	100%	–	–	–
NC(=O)c1cccc(C2C[C@H]3CC[C@H](C2)N3CCCCN2C(=O)c3ccccc3C2=O)c1 (relative stereo; 29b) [listing 2 of 2 here]	–	6.70	7.50	t1/2 (Liver [8]): 11 min
NC(=O)c1cccc(C2C[C@H]3CC[C@H](C2)N3CC(=O)C2CCCCC2)c1 (relative stereo; 30a) [listing 2 of 2 here]	41%	–	–	–
NC(=O)c1cccc(C2C[C@H]3CC[C@H](C2)N3CC(O)Cc2ccccc2)c1 (stereo in doubt; 31b)	39%	–	–	–
